A short description of test [1]: RPL19A-GFP modulators, yeast TOR pathway, confirmation, cell-based, S. cerevisiae, flow cytometry, cherry picks, mother/daughter gates (AID 2270;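 active = GFP response below 50% of the DMSO control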). Conditions: S. cerevisiae RPL19A-GFP strain, 3 h, at 10 µM, stronger effect = lower value, 100 = same GFP as DMSO wells.
Test [2] in a line: LAP4-GFP expression modulators in yeast, confirmation, cell-based, cherry picks, flow cytometry, mother/daughter gates (AID 2271;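 active = GFP response above 150% of the DMSO control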;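 note: ratio of sample to DMSO plate mean so 100% equals DMSO level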). Conditions: S. cerevisiae LAP4-GFP strain, 3 h, at 10 µM, stronger effect = higher value, 100 means same as DMSO control. The method in brief:
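Measured by: GFP by flow cytometry. Test system: GFP-fusion yeast strain. Input: yeast cells seeded at OD600 of 0.2. Timing: 30 °C, 3 h compound incubation, rotating. Buffer or medium: synthetic complete medium for yeast. Benchmarks: DMSO-only negative wells, rapamycin 400 ng/mL positive wells. Compound: 10 µM single dose.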

The nature of test [3]: modulators of MEP2-GFP levels in yeast, confirmation, S. cerevisiae, flow cytometry GFP, cherry picks (AID 2272;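 active = GFP response above 150% of the DMSO control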;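 note: ratio of well signal to plate DMSO mean so 100% equals DMSO level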). Conditions: S. cerevisiae MEP2-GFP strain, 3 h, at 10 µM, stronger effect = higher value.
Test [4] in a line: AGP1-GFP expression modulators, hit retest, confirmation, cell-based, flow cytometry, S. cerevisiae, cherry picks (AID 2273).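 Note: median GFP channel fluorescence over the whole cell population gate.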 Conditions: S. cerevisiae AGP1-GFP strain, 3 h, at 10 µM. On the technique in general: A flow cytometer gives signals particle by particle.
The nature of test [5]: modulators of CIT2-GFP expression in yeast, confirmation, S. cerevisiae, GFP fusion, cherry picks, mother/daughter gates (AID 2274). The following applies: S. cerevisiae CIT2-GFP strain, flow cytometry, 3 h, at 10 µM, stronger effect = higher value.
Setting [6] is: measured here: daughter cell gate.
Where [7] appears, read: measured here: mother cell gate.
[8] abbreviates: measured here: daughter cell gate response.
Setting [9] is: measured here: mother cell gate response.

These results are taken from PubChem BioAssay.

Calls of active or inactive are those of the source.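 Rule for the calls, unless noted: active = GFP response above 150% of the DMSO level; inconclusive = fewer than 70 events counted for a yeast strain; inactive = the rest.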

On to `CC(C)(C)C(=O)C(Cl)C(=O)Nc1ccccc1` (stereo unspecified), for which the GFP response vs DMSO in test [1] is 79.7% (inactive); in test [1] (setting [6]), 89.6%; in test [1] (setting [7]), 72.1%; in test [3], 145% (inactive). In addition, the GFP response relative to DMSO in test [2] was 300% (active); in test [2] (setting [8]), 186%; in test [2] (setting [9]), 271%. For the same molecule, the GFP response, % of DMSO in test [4] was 135% (inactive); in test [5], 126% (inactive); in test [5] (setting [6]) it was 106%; in test [5] (setting [7]) it was 115%.
Consider `COc1ccccc1/C=C/C=N/NC(=O)c1cccs1`, for which the GFP response vs DMSO is 97.8% (inactive) in test [1], 97.3% in test [1] (setting [6]), 97.5% in test [1] (setting [7]) and 107% (inactive) in test [3]. The GFP response relative to DMSO was 99.8% (inactive) in test [2], 95.6% in test [2] (setting [8]) and 102% in test [2] (setting [9]). Also, the GFP response, % of DMSO in test [4] is 100% (inactive); in test [5] it was 99.1% (inactive); in test [5] (setting [6]), 96.5%; in test [5] (setting [7]), 97.7%.
Consider `COc1cccc2c1Oc1ncccc1N(C(=O)CCC(=O)NCc1cccc(C)c1)C2`, for which the GFP response vs DMSO was 98.4% (inactive) in test [1], 98.6% in test [1] (setting [6]), 99.2% in test [1] (setting [7]) and 100% (inactive) in test [3]. For the same molecule, the GFP response relative to DMSO was 97.9% (inactive) in test [2], 97.6% in test [2] (setting [8]) and 98.3% in test [2] (setting [9]). Besides, the GFP response, % of DMSO in test [4] is 97.6% (inactive); in test [5], 105% (inactive); in test [5] (setting [6]) it was 106%; in test [5] (setting [7]), 104%.
In the case of `Cc1cc(-n2nc(C)cc2C)n2ncc(-c3ccccc3)c2n1`, the GFP response vs DMSO in test [1] was 105% (inactive); in test [1] (setting [6]) it was 101%; in test [1] (setting [7]) it was 106%; in test [3], 103% (inactive). The GFP response relative to DMSO is 95.7% (inactive) in test [2], 95.9% in test [2] (setting [8]) and 96.2% in test [2] (setting [9]). For the same molecule, the GFP response, % of DMSO in test [4] was 102% (inactive); in test [5] it was 97.3% (inactive); in test [5] (setting [6]) it was 95.6%; in test [5] (setting [7]), 98.1%.
Turning to `CC(=O)Nc1cccc(/C(C)=N/NC(=O)c2ccccc2Cl)c1`, the GFP response vs DMSO in test [1] was 98.2% (inactive); in test [1] (setting [6]), 97.9%; in test [1] (setting [7]), 98.7%; in test [3], 100% (inactive). For the same molecule, the GFP response relative to DMSO in test [2] was 102% (inactive); in test [2] (setting [8]), 102%; in test [2] (setting [9]), 99.3%. Further, the GFP response, % of DMSO is 101% (inactive) in test [4], 99.7% (inactive) in test [5], 101% in test [5] (setting [6]) and 99.7% in test [5] (setting [7]).
For `Cc1c(O)nc(SC2CC(=O)N(c3ccccc3)C2=O)[nH]c1=O` (stereo unspecified), the GFP response vs DMSO was 96.4% (inactive) in test [1], 96.5% in test [1] (setting [6]), 96.7% in test [1] (setting [7]) and 99.5% (inactive) in test [3]. Also, the GFP response relative to DMSO in test [2] is 109% (inactive); in test [2] (setting [8]), 101%; in test [2] (setting [9]) it was 107%. Moreover, the GFP response, % of DMSO was 97.1% (inactive) in test [4], 96.4% (inactive) in test [5], 98.3% in test [5] (setting [6]) and 96.8% in test [5] (setting [7]).
As for `COc1ccc(OC)c(/C=C/C(=O)c2ccc(Cl)cc2)c1`, the GFP response vs DMSO in test [1] is 92.2% (inactive); in test [1] (setting [6]), 91.9%; in test [1] (setting [7]) it was 92%; in test [3], 96.2% (inactive). Moreover, the GFP response relative to DMSO in test [2] was 104% (inactive); in test [2] (setting [8]), 97.6%; in test [2] (setting [9]), 105%. Also, the GFP response, % of DMSO is 98.5% (inactive) in test [4], 101% (inactive) in test [5], 101% in test [5] (setting [6]) and 101% in test [5] (setting [7]).
In the case of `O=C(CCCCCN1C(=O)c2cccc3cccc(c23)C1=O)N1CCOCC1`, the GFP response vs DMSO in test [1] was 102% (inactive); in test [1] (setting [6]), 101%; in test [1] (setting [7]), 102%; in test [3], 99% (inactive). In addition, the GFP response relative to DMSO was 102% (inactive) in test [2], 101% in test [2] (setting [8]) and 103% in test [2] (setting [9]). For the same molecule, the GFP response, % of DMSO in test [4] was 99.8% (inactive); in test [5], 103% (inactive); in test [5] (setting [6]), 101%; in test [5] (setting [7]) it was 103%.
With `COc1cccc(C(=O)Nc2ccc(C)cc2)c1`, the GFP response vs DMSO is 100% (inactive) in test [1], 99.9% in test [1] (setting [6]), 100% in test [1] (setting [7]) and 102% (inactive) in test [3]. Further, the values for the GFP response relative to DMSO in test [2], in test [2] (setting [8]) and in test [2] (setting [9]) were 101% (inactive), 99.2% and 101%, respectively. In addition, the GFP response, % of DMSO in test [4] was 91.2% (inactive); in test [5], 107% (inactive); in test [5] (setting [6]) it was 106%; in test [5] (setting [7]) it was 106%.
With `CC(Oc1cccc(Cl)c1)C(=O)Nc1nc(-c2ccccn2)cs1` (stereo unspecified), the GFP response vs DMSO is 105% (inactive) in test [1], 97% in test [1] (setting [6]), 103% in test [1] (setting [7]) and 104% (inactive) in test [3]. Moreover, the GFP response relative to DMSO in test [2] is 161% (active); in test [2] (setting [8]) it was 140%; in test [2] (setting [9]), 167%. Moreover, the GFP response, % of DMSO in test [4] is 90.8% (inactive); in test [5], 86.1% (inactive); in test [5] (setting [6]), 93.2%; in test [5] (setting [7]), 81.6%.
Consider `COc1ccc(NC(=O)C2C3C=CC(C3)C2C(=O)NCc2ccco2)c(OC)c1` (stereo unspecified), for which the GFP response vs DMSO in test [1] is 97.6% (inactive); in test [1] (setting [6]), 94.4%; in test [1] (setting [7]) it was 93.3%; in test [3] it was 101% (inactive). Besides, the figures for the GFP response relative to DMSO in test [2], in test [2] (setting [8]) and in test [2] (setting [9]) were 100% (inactive), 96% and 94.4%, respectively. The GFP response, % of DMSO is 103% (inactive) in test [4], 98.6% (inactive) in test [5], 95.8% in test [5] (setting [6]) and 96% in test [5] (setting [7]).
For `O=C1c2cccc3cccc(c23)C(=O)N1c1cccnc1`, the GFP response vs DMSO in test [1] is 100% (inactive); in test [1] (setting [6]) it was 102%; in test [1] (setting [7]) it was 101%; in test [3], 98.3% (inactive). For the same molecule, the GFP response relative to DMSO in test [2] was 85% (inactive); in test [2] (setting [8]) it was 86.4%; in test [2] (setting [9]) it was 85.5%. In addition, the GFP response, % of DMSO is 98.7% (inactive) in test [4], 99.7% (inactive) in test [5], 105% in test [5] (setting [6]) and 98.5% in test [5] (setting [7]).
For `Cc1ccc2nc(Cl)c3nnnn3c2c1`, the GFP response vs DMSO in test [1] was 66.6% (inactive); in test [1] (setting [6]), 58.4%; in test [1] (setting [7]) it was 56.7%; in test [3] it was 152% (inactive). In addition, the GFP response relative to DMSO in test [2] was 281% (active); in test [2] (setting [8]), 153%; in test [2] (setting [9]) it was 270%. Further, the GFP response, % of DMSO in test [4] was 109% (inactive); in test [5], 82.8% (inactive); in test [5] (setting [6]), 84.8%; in test [5] (setting [7]) it was 72.3%.
Turning to `Cc1ccc(C(c2cc(Cl)c3cccnc3c2O)N2CCN(C)CC2)cc1` (stereo unspecified), the GFP response vs DMSO in test [1] is 81.4% (inactive); in test [1] (setting [6]), 94.4%; in test [1] (setting [7]), 67.7%; in test [3], 116% (inactive). Besides, the GFP response relative to DMSO in test [2] is 184% (active); in test [2] (setting [8]), 141%; in test [2] (setting [9]), 208%. Moreover, the GFP response, % of DMSO was 95.9% (inactive) in test [4], 119% (inactive) in test [5], 97.4% in test [5] (setting [6]) and 113% in test [5] (setting [7]).
On to `Cc1cccc(/C=C/c2onc(C)c2[N+](=O)[O-])n1`, for which the GFP response vs DMSO in test [1] is 99.9% (inactive); in test [1] (setting [6]), 99.5%; in test [1] (setting [7]), 96.6%; in test [3] it was 100% (inactive). Moreover, the GFP response relative to DMSO in test [2] was 146% (inactive); in test [2] (setting [8]), 137%; in test [2] (setting [9]), 147%. Further, the GFP response, % of DMSO was 94.3% (inactive) in test [4], 87.4% (inactive) in test [5], 91.5% in test [5] (setting [6]) and 82.6% in test [5] (setting [7]).
As to `O=C(O)CSC1CC(=O)N(c2cccc(Cl)c2)C1=O` (stereo unspecified), the GFP response vs DMSO in test [1] is 96.7% (inactive); in test [1] (setting [6]), 97.3%; in test [1] (setting [7]), 94.6%; in test [3] it was 110% (inactive). Also, the GFP response relative to DMSO is 104% (inactive) in test [2], 101% in test [2] (setting [8]) and 104% in test [2] (setting [9]). Besides, the GFP response, % of DMSO in test [4] was 101% (inactive); in test [5] it was 104% (inactive); in test [5] (setting [6]), 105%; in test [5] (setting [7]), 104%.
